Measured values as given in ChEMBL document CHEMBL4813996, “Design and development of 1,3,5-triazine derivatives as protective agent against spinal cord injury in rat via inhibition of NF-ĸB” (Bioorg Med Chem Lett, 2021).
pIC50: −log10 of the molar value. One block for each compound: values may come before it. Calls of active or inactive are those of the source. The rule behind the calls is not given here.

What was measured:
[1] = Inhibition of NFkappaB transcriptional activity in LPS-stimulated mouse RAW264.7 cells
How it was run: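 IC50 for inhibition of NF-κB transcription, reported as mean ± SD from at least three independent assays.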

Rattus norvegicus [2] = test: Neuroprotective activity in ip dosed contusion injury induced Sprague-Dawley rat SCI model assessed as restoration of motor functions administered once daily for 14 days; type: functional, organism-based; settings: dose 10-30 mg/kg, time 14.0 day
How it was run: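 Spinal cord contusion made by weight drop, a rod dropped onto the cord. Dosing at 10, 20 and 30 mg/kg i.p., suspended in 2% CMC, once daily for 14 days. Motor function scored on the BBB scale on days 1, 4, 7, 10 and 14. Mean ± SEM from three independent experiments, one-way ANOVA with Tukey post hoc test, compared with sham and SCI groups.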

Rattus norvegicus [3] = test: Neuroprotective activity in contusion injury induced Sprague-Dawley rat SCI model assessed as improvement in ratio of wet to dry spinal cord weight at 10 to 30 mg/kg, ip administered once daily for 14 days; type: functional, organism-based; settings: dose 10-30 mg/kg, time 14.0 day
How it was run: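 Weight-drop contusion SCI, with a rod dropped on the cord. Rats given 10, 20 or 30 mg/kg i.p. in 2% CMC once a day for 14 days. Ratio of wet to dry spinal cord weight measured 24 h post-SCI. Mean ± SEM of three independent experiments, one-way ANOVA with Tukey test.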

Rattus norvegicus [4] = test: Neuroprotective activity in contusion injury induced Sprague-Dawley rat SCI model assessed as reduction in edema in spinal cord at 10 to 30 mg/kg, ip administered once daily for 14 days by H and E staining based assay; type: functional, organism-based; settings: dose 10-30 mg/kg, time 14.0 day
How it was run: (§1)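 Rats with SCI from weight-drop contusion received 10, 20 or 30 mg/kg i.p., suspended in 2% CMC, daily for 14 days. Spinal cord tissue sections stained with H&E for histopathology and edema. Three independent experiments, mean ± SEM, one-way ANOVA with Tukey post hoc test.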

Rattus norvegicus [5] = test: Neuroprotective activity in contusion injury induced Sprague-Dawley rat SCI model assessed as inhibition of morphological changes in spinal cord at 10 to 30 mg/kg, ip administered once daily for 14 days by H and E staining based assay; type: functional, organism-based; settings: dose 10-30 mg/kg, time 14.0 day; how it was run: as §1
Rattus norvegicus [6] = test: Neuroprotective activity in contusion injury induced Sprague-Dawley rat SCI model assessed as restoration of tissue histopathology in spinal cord at 10 to 30 mg/kg, ip administered once daily for 14 days by H and E staining based assay; type: functional, organism-based; settings: dose 10-30 mg/kg, time 14.0 day; how it was run: as §1
Rattus norvegicus [7] = test: Neuroprotective activity in ip dosed Sprague-Dawley rat SCI model assessed as increase in nissl bodies administered once daily for 14 days by Nissl staining based assay; type: functional, organism-based; settings: dose 10-30 mg/kg, time 14.0 day
How it was run: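 Contusion SCI by weight drop. Treatment at 10, 20 or 30 mg/kg i.p. in 2% CMC once daily for 14 days. Neuronal damage assessed by Nissl staining of the spinal cord, with Nissl bodies quantified. Mean ± SEM from three independent experiments.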

Rattus norvegicus [8] = test: Neuroprotective activity in Sprague-Dawley rat SCI model assessed as increase in GSH level at 10 to 30 mg/kg, ip administered once daily for 14 days; type: functional, organism-based; settings: dose 10-30 mg/kg, time 14.0 day
How it was run: (§2)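 Spinal cord of weight-drop contusion SCI rats dosed at 10, 20 or 30 mg/kg i.p. in 2% CMC daily for 14 days. Oxidative stress indices MDA, GSH and SOD measured in spinal cord. Mean ± SEM, three independent experiments, one-way ANOVA with Tukey test against sham and SCI groups.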

Rattus norvegicus [9] = test: Neuroprotective activity in Sprague-Dawley rat SCI model assessed as increase in SOD level at 10 to 30 mg/kg, ip administered once daily for 14 days; type: functional, organism-based; settings: dose 10-30 mg/kg, time 14.0 day; how it was run: as §2
Rattus norvegicus [10] = test: Neuroprotective activity in Sprague-Dawley rat SCI model assessed as reduction in MDA level at 10 to 30 mg/kg, ip administered once daily for 14 days; type: functional, organism-based; settings: dose 10-30 mg/kg, time 14.0 day; how it was run: as §2
Rattus norvegicus [11] = test: Neuroprotective activity in Sprague-Dawley rat SCI model assessed as reduction in IL-1beta level at 10 to 30 mg/kg, ip administered once daily for 14 days by ELISA; type: functional, organism-based; settings: dose 10-30 mg/kg, time 14.0 day
How it was run: (§3)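 After weight-drop contusion SCI, rats received 10, 20 or 30 mg/kg i.p. as a 2% CMC suspension once daily for 14 days. TNF-α, IL-1β and IL-6 levels determined by ELISA. Mean ± SEM from three independent experiments, one-way ANOVA followed by Tukey post hoc test.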

Rattus norvegicus [12] = test: Neuroprotective activity in Sprague-Dawley rat SCI model assessed as reduction in IL-6 level at 10 to 30 mg/kg, ip administered once daily for 14 days by ELISA; type: functional, organism-based; settings: dose 10-30 mg/kg, time 14.0 day; how it was run: as §3
Rattus norvegicus [13] = test: Neuroprotective activity in Sprague-Dawley rat SCI model assessed as reduction in TNFalpha level at 10 to 30 mg/kg, ip administered once daily for 14 days by ELISA; type: functional, organism-based; settings: dose 10-30 mg/kg, time 14.0 day; how it was run: as §3
Rattus norvegicus [14] = test: Neuroprotective activity in Sprague-Dawley rat SCI model assessed as reduction in NFkappaB expression in spinal cord at 10 to 30 mg/kg, ip administered once daily for 14 days by Western blot analysis; type: functional, organism-based; settings: dose 10-30 mg/kg, time 14.0 day
How it was run: (§4)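 Weight-drop contusion SCI rats treated with 10, 20 or 30 mg/kg i.p. in 2% CMC daily for 14 days. Spinal cord tissue analysed by western blot for NF-κB, p-IκBα and TLR4, with band quantification. Mean ± SEM of three independent experiments.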

Rattus norvegicus [15] = test: Neuroprotective activity in Sprague-Dawley rat SCI model assessed as reduction in TLR4 expression in spinal cord at 10 to 30 mg/kg, ip administered once daily for 14 days by Western blot analysis; type: functional, organism-based; settings: dose 10-30 mg/kg, time 14.0 day; how it was run: as §4
Rattus norvegicus [16] = test: Neuroprotective activity in Sprague-Dawley rat SCI model assessed as reduction in IkappaBalpha expression in spinal cord at 10 to 30 mg/kg, ip administered once daily for 14 days by Western blot analysis; type: functional, organism-based; settings: dose 10-30 mg/kg, time 14.0 day; how it was run: as §4

- pIC50 [1]: 6.04
Compound: C[C@@H]1C[C@H]2[C@@H]3CCC4=CC(=O)C=C[C@]4(C)[C@@]3(F)[C@@H](O)C[C@]2(C)[C@@]1(O)C(=O)CO [DEXAMETHASONE]

- pIC50 [1]: 5.21
Compound: Cc1nc(NC(=O)c2ccc(CN3CCN(c4ccc([N+](=O)[O-])cc4)CC3)cc2)nc(Nc2nccc(-c3nccs3)n2)n1

- pIC50 [1]: 5.49
Compound: Cc1nc(NC(=O)c2ccc(CN3CCN(c4ccc(Br)cc4)CC3)cc2)nc(Nc2nccc(-c3nccs3)n2)n1

- pIC50 [1]: 3.87
Compound: Cc1nc(NC(=O)c2ccc(CN3CCN(c4ccccc4)CC3)cc2)nc(Nc2nccc(-c3nccs3)n2)n1

- pIC50 [1]: 5.00
Compound: Cc1ccc(N2CCN(Cc3ccc(C(=O)Nc4nc(C)nc(Nc5nccc(-c6nccs6)n5)n4)cc3)CC2)cc1

- pIC50 [1]: 5.87
Compound: Cc1ccc(NC(=O)c2ccc(CN3CCN(C)CC3)cc2)cc1Nc1nccc(-c2cccnc2)n1 [IMATINIB]

- pIC50 [1]: 5.98
Compound: Cc1nc(NC(=O)c2ccc(CN3CCN(c4ccc(Cl)cc4)CC3)cc2)nc(Nc2nccc(-c3nccs3)n2)n1
- Activity (Rattus norvegicus [2]): Dose-Dependent Effect
- Activity (Rattus norvegicus [3]): Active
- Activity (Rattus norvegicus [4]): Active
- Activity (Rattus norvegicus [5]): Active
- Activity (Rattus norvegicus [6]): Active
- Activity (Rattus norvegicus [7]): Dose-Dependent Effect
- Activity (Rattus norvegicus [8]): Active
- Activity (Rattus norvegicus [9]): Active
- Activity (Rattus norvegicus [10]): Active
- Activity (Rattus norvegicus [11]): Active
- Activity (Rattus norvegicus [12]): Active
- Activity (Rattus norvegicus [13]): Active
- Activity (Rattus norvegicus [14]): Active
- Activity (Rattus norvegicus [15]): Active
- Activity (Rattus norvegicus [16]): Active

- pIC50 [1]: 4.27
Compound: Cc1nc(NC(=O)c2ccc(CN3CCN(c4ccc(O)cc4)CC3)cc2)nc(Nc2nccc(-c3nccs3)n2)n1

- pIC50 [1]: 4.06
Compound: COc1ccc(N2CCN(Cc3ccc(C(=O)Nc4nc(C)nc(Nc5nccc(-c6nccs6)n5)n4)cc3)CC2)cc1
